Measured values as given in ChEMBL document CHEMBL3046042, “3-(4-Methylfuran-3-yl)propan-1-ol: a white-spotted Stinkbug ( Eysarcoris ventralis ) repellent produced by an endophyte isolated from green foxtail” (2010).

Tests used:
Assay type in all cases: functional
Eysarcoris [1] = assay: Repellent activity against Eysarcoris ventralis assessed as reduction in number of bugs at 0.01 umol measured after 30 min
Procedure, shortened: (§1)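 Two-choice bottle assay. Sample dissolved in acetone, 50 μL applied to filter paper strip (5 × 40 mm); control strip got acetone only. Strips dried, each placed in a glass bottle joined to the apparatus. Twenty E. ventralis adults released, held at 10 °C under light; bugs per bottle counted after 30 min. Repellency calculated by formula; four repeats, average ± standard error.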

Eysarcoris [2] = assay: Repellent activity against Eysarcoris ventralis assessed as reduction in number of bugs at 1 umol measured after 30 min; procedure, shortened: as §1
Eysarcoris [3] = assay: Repellent activity against Eysarcoris ventralis assessed as reduction in number of bugs at 0.1 umol measured after 30 min; procedure, shortened: as §1
Eysarcoris [4] = assay: Repellent activity against Eysarcoris ventralis assessed as reduction in number of bugs at 0.003 umol measured after 30 min; procedure, shortened: as §1

Structure (SMILES) | Repellency (Eysarcoris [1]) | Repellency (Eysarcoris [2]) | Repellency (Eysarcoris [3]) | Repellency (Eysarcoris [4])
CCC(=O)OCCCc1cocc1C | 20.5% | 89.3% | 58% | –
CC(=O)OCCCc1cocc1C | 7.3% | – | 90.2% | 10.7%
Cc1cocc1CCCO | – | 89.3% | 5.7% | –
CCCC(=O)OCCCc1cocc1C | -19.4% | 96.4% | 51.8% | 19.5%
Cc1cocc1CCCOC(=O)c1ccccc1 | – | 40.7% | 5.3% | –
c1ccc2ccccc2c1 [NAPHTHALENE] | 40.7% | 80.4% | 44.6% | –
